Here are results for 19 molecules from ChEMBL document CHEMBL1146764, “Synthesis and evaluation of novel 1,4-naphthoquinone derivatives as antiviral, antifungal and anticancer agents” (2004).

Assay [1] deals with Candida albicans. As to the kind of experiment: Minimum inhibitory concentration towards C. albicans; value ranges from 7.8-7.9 ug/mL. Format: functional, organism-based.
The subject of assay [2] is Cryptococcus neoformans. Kind of assay: Minimum inhibitory concentration towards C. neoformans; value ranges from 3.5-3.9 ug/mL. The format is functional, organism-based.
The test system of a further assay is Trichophyton benhamiae. As to the kind of experiment: Minimum inhibitory concentration towards Trichophyton mentagrophytes. The format is functional, Trichophyton mentagraphytes.
A further assay deals with Microsporum canis. Kind of assay: Minimum inhibitory concentration towards Microsporum canis. The format is functional.
Assay [3] deals with Candida albicans. As to the kind of experiment: Minimum inhibitory concentration towards Candida albicans. The format is functional.
In another assay the test system is Influenza A virus. As to the kind of experiment: In vitro antiviral activity of compound against Influenza-A virus. Format: functional.
Assay [4] concerns Cryptococcus neoformans. Kind of assay: Minimum inhibitory concentration towards Cryptococcus neoformans. Format: functional.
Another assay has as its system Aspergillus fumigatus. As to the kind of experiment: Minimum inhibitory concentration towards Aspergillus fumigatus. The format is functional.
A further assay deals with Klebsiella pneumoniae. Kind of assay: Minimum inhibitory concentration towards Klebsiella pneumoniae. Format: functional.
The test system of the next assay is Staphylococcus aureus. Kind of assay: Minimum inhibitory concentration towards Staphylococcus aureus. Format: functional.
In the next assay the test system is Pseudomonas aeruginosa. As to the kind of experiment: Minimum inhibitory concentration towards Pseudomonas aeruginosa. The format is functional.
Assay [5] has as its system Agrobacterium tumefaciens. As to the kind of experiment: Minimum inhibitory concentration towards Agrobacterium tumefaciens. Format: functional.
Assay [6] relates to Rattus norvegicus. As to the kind of experiment: Anticancer activity against lymphoid leukemia P388 in rats at a dose of 10 mg/kg. Format: functional. In outline: (§1)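 Lymphoid leukaemia P 388 in rats, four animals per group, given 10 mg/kg. Survivors counted. Activity expressed as T/C (%) of treated versus control.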
Assay [7] has as its system Rattus norvegicus. Kind of assay: Number of survivors out of 4 rats treated at 10 mg/kg. Format: functional. The procedure, abridged:
as §1

Assay [8] relates to Rattus norvegicus. Kind of assay: Number of survivors out of 6 rats treated at 6.25 mg/kg. The format is functional. The procedure, abridged:
(§2)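 Lymphoid leukaemia L-1210 in rats, six animals per dose group, doses 1.56–25 mg/kg. Survivors counted per group. T/C (%) compares a tumour evaluation parameter in treated versus control animals.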

Assay [9] has as its system Rattus norvegicus. Kind of assay: Anticancer activity against Lymphoid Leukemia L-1210 in rats at dose of 3.12 mg/kg. Format: functional. The procedure, abridged:
as §2

Assay [10] deals with Rattus norvegicus. Kind of assay: Number of survivors out of 6 rats treated at 1.56 mg/kg. Format: functional. The procedure, abridged: as §2
In assay [11] the test system is Rattus norvegicus. As to the kind of experiment: Anticancer activity against Lymphoid Leukemia L-1210 in rats at dose of 1.56 mg/kg. Format: functional. In outline: as §2
Assay [12] concerns Rattus norvegicus. As to the kind of experiment: Number of survivors out of 6 rats treated at 3.12 mg/kg. Format: functional. In outline:
as §2

Assay [13] relates to Rattus norvegicus. Kind of assay: Anticancer activity against Lymphoid Leukemia L-1210 in rats at dose of 6.25 mg/kg. The format is functional. In outline:
as §2

In assay [14] the test system is Rattus norvegicus. As to the kind of experiment: Anticancer activity against Lymphoid Leukemia L-1210 in rats at dose of 12.5 mg/kg. Format: functional.
Assay [15] has as its system Rattus norvegicus. As to the kind of experiment: Number of survivors out of 6 rats treated at 25 mg/kg. The format is functional. The procedure, abridged: as §2
Assay [16] concerns Rattus norvegicus. Kind of assay: Number of survivors out of 6 rats treated at 12.5 mg/kg. Format: functional.
Assay [17] concerns Rattus norvegicus. As to the kind of experiment: Anticancer activity against Lymphoid Leukemia L-1210 in rats at dose of 25.0 mg/kg; Toxic. The format is functional, organism-based. The arrangement: dose 25 mg/kg.

In brackets after ≈: the same amount, converted by molar mass.

For NYSTATIN, the figures for the MIC in the assay with Candida albicans [1] and in the assay with Cryptococcus neoformans [2] were 7.9 µg/mL and 3.9 µg/mL, respectively.

Take `O=C1C(=O)c2ccccc2C(O)=C1Sc1ccccc1`: the MIC against Trichophyton benhamiae was 6.25 µg/mL (≈ 22.1 µM); with Microsporum canis it was 25 µg/mL (≈ 88.6 µM); against Candida albicans [3], 25 µg/mL (≈ 88.6 µM); against Cryptococcus neoformans [4] it was > 50 µg/mL; in the assay on Aspergillus fumigatus, > 50 µg/mL. The Inhibition with Influenza A virus stood at 50%.

Consider `O=C1C=C(Sc2ccccc2)C(=O)c2ccccc21`, for which the MIC in the assay with Trichophyton benhamiae is < 0.78 µg/mL; in the assay with Microsporum canis, < 0.98 µg/mL; in the assay with Klebsiella pneumoniae, > 50 µg/mL; against Staphylococcus aureus it was 25 µg/mL (≈ 93.9 µM); against Candida albicans [3] it was 12.5 µg/mL (≈ 46.9 µM); in the assay with Cryptococcus neoformans [4], 1.56 µg/mL (≈ 5.86 µM). The MIC was > 50 µg/mL with Pseudomonas aeruginosa, 25 µg/mL (≈ 93.9 µM) against Aspergillus fumigatus and > 50 µg/mL in assay [5].

For `O=C1C=CC(=O)c2c1c(O)c1sc3ccccc3c(=O)c1c2O`, the MIC with Trichophyton benhamiae is 25 µg/mL (≈ 77.1 µM); with Microsporum canis, > 50 µg/mL; against Candida albicans [3], > 50 µg/mL; against Cryptococcus neoformans [4], > 50 µg/mL; in the assay with Aspergillus fumigatus it was > 50 µg/mL.

For the molecule `C[C@@H]1[C@H](O)[C@@H](C)/C=C/C=C/C=C/C=C/C=C/C=C/C=C/[C@H](O[C@@H]2O[C@H](C)[C@@H](O)[C@H](N)[C@@H]2O)C[C@@H]2O[C@](O)(C[C@@H](O)C[C@@H](O)[C@H](O)CC[C@@H](O)C[C@@H](O)CC(=O)O[C@H]1C)C[C@H](O)[C@H]2C(=O)O` [AMPHOTERICIN B], the MIC against Trichophyton benhamiae was 1.56 µg/mL (≈ 1.69 µM); in the assay with Microsporum canis, 1.56 µg/mL (≈ 1.69 µM); in the assay on Candida albicans [3] it was 0.39 µg/mL (≈ 0.422 µM); against Cryptococcus neoformans [4], 0.78 µg/mL (≈ 0.844 µM).

Take GENTAMICIN: the MIC is 0.39 µg/mL against Klebsiella pneumoniae, 0.78 µg/mL against Staphylococcus aureus and 0.78 µg/mL against Pseudomonas aeruginosa.

Consider `NC(=O)CCSC1=CC(=O)c2ccccc2C1=O`, for which the T/C in the assay with Rattus norvegicus [6] was found to be 49%. The molecule also registered a Survivors in the assay on Rattus norvegicus [7] of 4.

With `O=C(O)CCCSC1=CC(=O)c2ccccc2C1=O`, the MIC against Trichophyton benhamiae was 25 µg/mL (≈ 90.5 µM); in the assay on Microsporum canis, > 50 µg/mL; in the assay with Klebsiella pneumoniae it was 50 µg/mL (≈ 181 µM); against Staphylococcus aureus it was 12.5 µg/mL (≈ 45.2 µM); with Candida albicans [3] it was > 50 µg/mL; against Cryptococcus neoformans [4], > 50 µg/mL. Also, the minimal inhibitory concentration (MIC) in the assay on Aspergillus fumigatus was > 50 µg/mL. For the same molecule, the Survivors with Rattus norvegicus [8], in the assay on Rattus norvegicus [10] and with Rattus norvegicus [12] was 6 each time. The T/C is 96% in the assay on Rattus norvegicus [9], 89% in the assay with Rattus norvegicus [11] and 100% with Rattus norvegicus [13].

With `O=C(O)CCCSC1=CC(=O)c2c(O)ccc(O)c2C1=O`, the MIC was 3.12 µg/mL (≈ 10.1 µM) against Trichophyton benhamiae; 3.12 µg/mL (≈ 10.1 µM) against Microsporum canis; 50 µg/mL (≈ 162 µM) in the assay on Klebsiella pneumoniae; > 50 µg/mL in the assay on Staphylococcus aureus; 3.12 µg/mL (≈ 10.1 µM) in the assay with Candida albicans [3]; 1.56 µg/mL (≈ 5.06 µM) in the assay on Cryptococcus neoformans [4]. The MIC is > 50 µg/mL with Pseudomonas aeruginosa, > 50 µg/mL in the assay on Aspergillus fumigatus and 12.5 µg/mL (≈ 40.5 µM) in assay [5].

For `O=C1C=C(SCCC(=O)N2CCCCC2)C(=O)c2ccccc21`, the T/C in the assay on Rattus norvegicus [6] was 30%. The same molecule yielded a Survivors with Rattus norvegicus [7] of 4.

For the molecule `O=C(O)CCSC1=CC(=O)c2ccccc2C1=O`, the T/C is 110% in the assay on Rattus norvegicus [14], 115% in the assay with Rattus norvegicus [13] and “Toxic” in the assay on Rattus norvegicus [17]. Further, the Survivors in the assay with Rattus norvegicus [8] amounted to 6; in the assay with Rattus norvegicus [15], 1; in the assay with Rattus norvegicus [16], 6. For the same molecule, the MIC against Klebsiella pneumoniae was 50 µg/mL (≈ 191 µM); in the assay on Staphylococcus aureus, 12.5 µg/mL (≈ 47.7 µM); in the assay on Pseudomonas aeruginosa, 12.5 µg/mL (≈ 47.7 µM); in assay [5], 25 µg/mL (≈ 95.3 µM).

With `O=C1C=CC(=O)C(Sc2ccccc2C(=O)O)=C1`, the MIC is > 50 µg/mL in the assay with Trichophyton benhamiae; > 50 µg/mL in the assay on Microsporum canis; 25 µg/mL (≈ 96.1 µM) in the assay on Klebsiella pneumoniae; > 50 µg/mL with Staphylococcus aureus; > 50 µg/mL against Candida albicans [3]; 50 µg/mL (≈ 192 µM) with Cryptococcus neoformans [4]. Further, the MIC against Pseudomonas aeruginosa was 25 µg/mL (≈ 96.1 µM); against Aspergillus fumigatus, > 50 µg/mL; in [5], > 50 µg/mL.

Regarding `Clc1ccc(COC(Cn2ccnc2)c2ccc(Cl)cc2Cl)c(Cl)c1` (stereo not drawn) [MICONAZOLE], the MIC was < 0.78 µg/mL in the assay on Trichophyton benhamiae; < 0.78 µg/mL against Microsporum canis; 25 µg/mL (≈ 60.1 µM) in the assay with Candida albicans [3]; 12.5 µg/mL (≈ 30 µM) against Cryptococcus neoformans [4]; 12.5 µg/mL (≈ 30 µM) in the assay with Aspergillus fumigatus.

`O=C1C(Sc2cccc3ccccc23)=C(Sc2cccc3ccccc23)C(=O)c2c(Cl)ccc(O)c21`: the MIC was 50 µg/mL (≈ 95.2 µM) with Trichophyton benhamiae; > 50 µg/mL with Microsporum canis; 50 µg/mL (≈ 95.2 µM) with Candida albicans [3]; > 50 µg/mL against Cryptococcus neoformans [4]; > 50 µg/mL against Aspergillus fumigatus.

On to `O=C(O)CCCSC1=CC(=O)c2c(Cl)ccc(O)c2C1=O`, for which the MIC in the assay on Trichophyton benhamiae is 25 µg/mL (≈ 76.5 µM); against Microsporum canis, > 50 µg/mL; in the assay on Candida albicans [3] it was > 50 µg/mL; in the assay with Cryptococcus neoformans [4] it was > 50 µg/mL; with Aspergillus fumigatus, > 50 µg/mL.

As for `O=C(O)c1ccccc1SC1=CC(=O)c2c(Cl)ccc(O)c2C1=O`, the MIC is 25 µg/mL (≈ 69.3 µM) against Trichophyton benhamiae; > 50 µg/mL in the assay on Microsporum canis; 25 µg/mL (≈ 69.3 µM) in the assay with Klebsiella pneumoniae; > 50 µg/mL with Staphylococcus aureus; > 50 µg/mL against Candida albicans [3]; > 50 µg/mL against Cryptococcus neoformans [4]. Moreover, the MIC in the assay on Pseudomonas aeruginosa is 50 µg/mL (≈ 139 µM); against Aspergillus fumigatus, > 50 µg/mL; in assay [5], > 50 µg/mL.

For `O=C1C(Sc2ccccc2)=C(Sc2ccccc2)C(=O)c2c(Cl)ccc(O)c21`, the MIC in the assay with Trichophyton benhamiae is > 50 µg/mL; with Microsporum canis, 50 µg/mL (≈ 118 µM); with Candida albicans [3], > 50 µg/mL; in the assay with Cryptococcus neoformans [4] it was > 50 µg/mL; against Aspergillus fumigatus it was 50 µg/mL (≈ 118 µM).

Turning to `O=C(O)CCSC1=CC(=O)c2c(O)ccc(O)c2C1=O`, the Inhibition in the assay with Influenza A virus turned out to be 52%.

Take `O=C1C(Sc2cccc3ccccc23)=C(Sc2cccc3ccccc23)C(=O)c2ccccc21`: the MIC with Klebsiella pneumoniae is > 50 µg/mL; against Staphylococcus aureus, 50 µg/mL (≈ 105 µM); against Pseudomonas aeruginosa it was > 50 µg/mL; in assay [5], > 50 µg/mL.

Broadly, the MIC is the lowest concentration that inhibits growth of the organism. High values mean a less susceptible organism, low ones a more susceptible organism. In general, Inhibition refers to the change of the read-out against control, counted positive when it falls. The T/C is the result in the treated group divided by that in the control group, in per cent.
